According to PubChem BioAssay AID624466 (The Scripps Research Institute Molecular Screening Center, 2012):
The whole screen tested about 360,000 compounds, of which about 5,400 (1.5%) were called active. This is one part of a sample in which actives are shown more often than they occur. Unmarked numbers belong to inactive results.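 Rule for the calls: active = inhibition above a per-plate cutoff, the mean inhibition of test compounds on that plate plus 3 SD (cut at about 49% in these data); inactive = the rest.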

The compounds below were run against Trace amine-associated receptor 1 (Homo sapiens) (UniProt Q96RJ0) (assay: blockers of beta-PEA-driven TAAR1 calcium signal – Fluo-8 calcium fluorescence, CHO RD-HGA16 cells, primary screen (AID 624466;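 note: 0% = DMSO plus EC80 beta-PEA response and 100% = DMSO alone without agonist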)). Conditions: CHO RD-HGA16 TAAR1, Fluo-8 calcium fluorescence, antagonist; at 3 µM; hits give high values.
Sequence of Trace amine-associated receptor 1 (Homo sapiens) (Q96RJ0 whole entry, looked up, the tested form may be a part): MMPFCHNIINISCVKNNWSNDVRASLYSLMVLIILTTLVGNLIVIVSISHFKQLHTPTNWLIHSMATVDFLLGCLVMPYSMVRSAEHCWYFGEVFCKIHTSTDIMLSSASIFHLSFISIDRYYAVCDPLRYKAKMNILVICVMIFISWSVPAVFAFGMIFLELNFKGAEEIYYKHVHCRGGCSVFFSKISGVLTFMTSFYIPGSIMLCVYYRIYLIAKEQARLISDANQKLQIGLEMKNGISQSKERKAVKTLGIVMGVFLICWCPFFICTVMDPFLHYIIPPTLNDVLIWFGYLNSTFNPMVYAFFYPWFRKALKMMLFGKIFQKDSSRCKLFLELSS
Method in brief: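 Test system – hTAAR1-expressing CHO RD-HGA16 cells, Gα16-coupled · Also added – β-PEA at EC80 concentration, post-compound challenge · Compound – 3 µM, single point · Incubation – dye loading 75 min at 37 °C, then 30 min room temperature · Measured by – Fluo-8 intracellular calcium dye fluorescence, real-time kinetic reads · Benchmarks – vehicle and agonist controls · Replicates – singlicate, one well per test compound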

SMILES	inhibition
O=C(O)c1ccccc1-c1ccccc1C(=O)Nc1nccs1	-18.3%
O=C(C1=C[C@H](C2CC2)C[C@H](OCc2ccc(CO)cc2)O1)N1CCN(Cc2ccccc2)CC1	1.78%
O=C(Nc1ccccc1)c1ccc2nsnc2c1	-3.37%
CCCCNC(=O)Nc1c(C)cc(SC#N)cc1C	7.39%
COc1cccc(CNC(=O)[C@H]2CCCN2C(=O)[C@H]2CCCN2C(=O)c2cc(F)cc(F)c2)c1	4.19%
CCOCCCN1C(=O)CN(C2CCCCC2)C(=O)C1c1ccc(OCC)c(OC)c1 (configuration not stated)	11.2%
C=CCn1c(=O)c(C(=O)NCc2ccc3c(c2)OCO3)c(O)c2ccccc21	-8.39%
Cc1cc(OCCCCOc2ccc(C#N)cc2)ccc1[N+](=O)[O-]	51.1% (active)
N#C/C(=C\c1ccc(N2CCOCC2)o1)C(=O)N1CCOCC1	-12.1%
Cc1cc(Cl)ccc1OCCCC(=O)NCc1ccncc1	3.15%
Cc1ccc(OCCC(=O)OCC(=O)N2c3ccccc3NC(=O)C2(C)C)cc1	50.6% (active)
CCOC(=O)C1(C)CCCN(C(=O)c2ccc(N(C)C)cc2)C1 (configuration not stated)	-13.8%
C=C1C(=O)OC2C1CCC(C)=CCCC1(C)OC21 (configuration not stated)	-17.7%
O=c1[nH]c(-c2ccccc2)cn1C1CCN(Cc2ccc(-c3nc4ccc(F)cc4nc3-c3ccccc3)cc2)CC1	9.33%
CC(C)CNC(=S)Nc1ccc(F)cc1	5.98%
O=C1NC[C@H](CCCCN2C[C@H](Cc3ccc(O)cc3)N(CCc3ccccc3)C(=O)C2=O)N(CCc2ccccc2)C1=O	5.71%
CC(C)(C)Nc1c(N)c(=O)oc2ccccc12	15%
CSCCC(NC(=O)COc1ccccc1)C(=O)OCCOc1ccc(F)cc1 (configuration not stated)	37.1%
CSCCC(NC(=O)COc1ccccc1)C(=O)OCC(=O)c1cc2ccccc2o1 (configuration not stated)	50% (active)

SMILES	inhibition
COc1ccc(C2=CN(Cc3ccccc3)C(c3ccc(OC)cc3)CC2=O)cc1 (configuration not stated)	-4.92%
NCCCNC(=S)NCCCN(Cc1ccc(Cl)cc1)c1ccc(Br)cn1	0.12%
O=C(NCc1ccc2c(c1)OCO2)c1sccc1Br	-7.07%
CCOC(=O)N1CCC(=NNC(N)=O)CC1	5.25%
C(#CCN1CCOCC1)CCCN1CCOCC1	-21.3%
Cc1ccc(S(=O)(=O)N(CC(=O)NCc2ccco2)c2ccccc2C)cc1	5.84%
CCCCc1nc(NCc2ccccc2)c(C#N)c2c1CCCC2	-12.6%
CCOc1ccc(NC(=O)N(CC(C)C)CC(C)C)cc1	-6.6%
CCCNC(=O)c1cc2c(c(-c3cccc(-c4ccc(C#N)cc4)c3)n1)[C@@H](CCO)N(C(=O)CC)C2	-3.02%
COCOCCn1cc(CN2CCS(=O)(=O)N(Cc3ccc(-c4ccc(OC)cc4)cc3)C(CC(C)C)C2=O)nn1 (configuration not stated)	54.1% (active)
Cn1c(-c2ccc(F)cc2)cnc1SCC(=O)NCc1ccco1	-3.37%
COC(=O)[C@@]12C[C@@H](CC(=O)NCc3cccc(C(F)(F)F)c3)C(=O)N(Cc3ccco3)C1=CCC(C)(C)C2	-43.8%
O=C(NCCCn1ccnc1)c1cc2c(s1)CCCC2	-26.6%
O=C(c1ccccc1)c1ccc(OC(=O)N2CCCC2)cc1	0.6%
Cc1cc(OCC(=O)NC2CCN(C)CC2)ccc1[N+](=O)[O-]	-21.6%
COc1cc(OC)cc(-c2sc3ccc(OC)cc3c2-c2ccc3cc[nH]c3c2)c1	-5.68%
COC(=O)C1=C(C)N(Cc2ccc(F)cc2)C(=S)NC1c1cccc(Cl)c1 (configuration not stated)	64.3% (active)
CC(C)C[C@@H]1COc2cc(N3CCC[C@@H]3CO)ccc2S(=O)(=O)N1	-24.6%
CCOC(=O)c1cc(-c2ccc(Cl)s2)nc2c1c(C)nn2C	1.4%

SMILES	inhibition
Cc1nc(NC(=O)C(C)(C)C)sc1[N+](=O)[O-]	-6.34%
CC1(C)OC(=O)C2=C(C[C@@H](C3CCCCC3)O[C@@H]2c2ccc(Cl)cc2)O1	-31%
Nc1nonc1-n1nnc(C(=O)N/N=C/c2c[nH]c3ccccc23)c1-c1ccccc1	59% (active)
c1ccc(C2CNCc3c2ccc2ccccc32)cc1 (configuration not stated)	81.3% (active)
COc1ccccc1C(=O)N1O[C@]23C=C[C@]14C[C@@H](O)CC[C@]4(C)C2CC[C@]1(C)[C@@H]([C@H](C)/C=C/[C@H](C)C(C)C)CC[C@H]13 (some centres not stated)	2.31%
COc1cccc(-c2nnc(N(C)C(=O)c3ccno3)s2)c1	8.59%
CC(=O)NC(=S)NNC(=O)c1ccc(Br)cc1	25.8%
Cc1cc(OCCCN2CCN(Cc3ccccc3)CC2)ccc1[N+](=O)[O-]	-20.9%
COC(=O)C1(C(=O)OC)C/C=C\CN(S(=O)(=O)c2ccccc2[N+](=O)[O-])CCC1	-2.45%
CN(C)c1ccc(/C=C2\NC(=S)N(Cc3ccccc3)C2=O)cc1	74.3% (active)
CCOc1ccc(Cn2nnc(C(=O)Nc3ccc(OC)cc3OC)c2N)cc1	-4.89%
Cc1ccc(C)c(N2CCN(C(=O)CCCCCn3c(=S)[nH]c4ccc(N5CCOCC5)cc4c3=O)CC2)c1	75% (active)
CC(C)(C)OC(=O)NCCCCCNC(=O)c1nc[nH]c1C(=O)NCc1ccccc1	60% (active)
COc1cc(OC)nc(N/N=C(\c2ccccc2)c2ccncc2)n1	5.98%
COc1ccc(CNC(=O)COc2ccccc2C(=O)c2cnn(-c3ccccc3)c2)cc1OC	54% (active)
COC(=O)C1=C(C)N(Cc2cccc(C(F)(F)F)c2)C(=NCc2ccccc2)NC1c1ccc(Cl)cc1 (configuration not stated)	46%
CN(CC(=O)NCc1ccc(Cl)cc1)S(=O)(=O)c1cccs1	-2.12%
Fc1ccccc1/C=N/Nc1cc(N2CCCCC2)ncn1	-0.85%
c1ccc(Nc2nc(N3CCOCC3)c3ccccc3n2)cc1	74.1% (active)
